Measured values: ChEMBL document CHEMBL4000211, “Discovery of novel polycyclic spiro-fused carbocyclicoxindole-based anticancer agents” (Eur J Med Chem, 2017)

Legend:
A2780S [1] = assay: Antiproliferative activity against human A2780S cells at 30 uM after 48 hrs by MTT assay relative to control; type: functional
How it was run: (§1)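 Cells seeded at 3×10³/well and grown 24 h, then exposed 48 h to six final concentrations, twofold steps down from 30. MTT (5 mg/mL) was added for 2–4 h at 37 °C. Supernatant was removed, formazan dissolved in DMSO, and OD read at 570 nm. Results are given as IC50, or as percent inhibition where IC50 exceeds the top concentration. At least three runs.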

A2780/Taxol = assay: Antiproliferative activity against human A2780T cells at 30 uM after 48 hrs by MTT assay relative to control; type: functional; how it was run: as §1
NCI-H1299 = assay: Antiproliferative activity against human NCI-H1299 cells after 48 hrs by MTT assay; type: functional, cell-based; conditions: NCI-H1299, 48 h; how it was run: as §1
BGC-823 = assay: Antiproliferative activity against human BGC823 cells after 48 hrs by MTT assay; type: functional, cell-based; conditions: BGC-823, 48 h; how it was run: as §1
CT26 = assay: Antiproliferative activity against mouse CT26 cells after 48 hrs by MTT assay; type: functional, cell-based; conditions: CT26, 48 h; how it was run: as §1
HCT-116 = assay: Antiproliferative activity against human HCT116 cells after 48 hrs by MTT assay; type: functional, cell-based; conditions: HCT-116, 48 h; how it was run: as §1
A549 = assay: Antiproliferative activity against human A549 cells after 48 hrs by MTT assay; type: functional, cell-based; conditions: A549, 48 h; how it was run: as §1
MCF7 = assay: Antiproliferative activity against human MCF7 cells after 48 hrs by MTT assay; type: functional, cell-based; conditions: MCF7, 48 h; how it was run: as §1
NCI-H1975 = assay: Antiproliferative activity against human NCI-H1975 cells after 48 hrs by MTT assay; type: functional, cell-based; conditions: NCI-H1975, 48 h; how it was run: as §1
A2780S [2] = assay: Antiproliferative activity against human A2780S cells after 48 hrs by MTT assay; type: functional, cell-based; how it was run: as §1

| Compound | IC50 (NCI-H1299) | IC50 (BGC-823) | IC50 (CT26) | IC50 (HCT-116) | IC50 (A549) | IC50 (MCF7) | IC50 (NCI-H1975) | IC50 (A2780S [2]) | inhibition at 30 µM (A2780S [1]) | inhibition at 30 µM (A2780/Taxol) |
| --- | --- | --- | --- | --- | --- | --- | --- | --- | --- | --- |
| C[C@@H]1C(C=O)=C[C@H]2[C@@H](c3ccccc3OC2(C)C)[C@@]12C(=O)Nc1ccccc12 | > 30 µM | > 30 µM | > 30 µM | > 30 µM | > 30 µM | > 30 µM | > 30 µM | – | 14.4% | 3.8% |
| O=CC1=C[C@@H]2COc3ccccc3[C@H]2C2(C1)C(=O)Nc1ccccc12 (some centres not stated) | > 30 µM | > 30 µM | 27.1 µM | 25.8 µM | > 30 µM | > 30 µM | > 30 µM | 21.6 µM | – | 25% |
| C[C@@H]1C(C=O)=C[C@H]2[C@@H](c3cc(Br)ccc3O[C@@H]2C)[C@@]12C(=O)Nc1ccccc12 | > 30 µM | > 30 µM | > 30 µM | > 30 µM | > 30 µM | > 30 µM | > 30 µM | – | 35.9% | 2.3% |
| C[C@@H]1C(C=O)=C[C@H]2[C@@H](c3ccccc3O[C@@H]2C)[C@@]12C(=O)Nc1ccc(F)cc12 | > 30 µM | > 30 µM | > 30 µM | > 30 µM | > 30 µM | > 30 µM | > 30 µM | – | 14.5% | 4.4% |
| COc1ccc2c(c1)O[C@H](C)[C@H]1C=C(C=O)[C@@H](C)[C@]3(C(=O)Nc4ccccc43)[C@H]21 | > 30 µM | > 30 µM | > 30 µM | > 30 µM | > 30 µM | > 30 µM | > 30 µM | – | 9.3% | 3.9% |
| C[C@@H]1C(C=O)=C[C@H]2[C@@H](c3ccccc3N[C@@H]2C)[C@@]12C(=O)Nc1ccccc12 | > 30 µM | > 30 µM | > 30 µM | > 30 µM | > 30 µM | > 30 µM | > 30 µM | – | 47.2% | 15.2% |
| Cc1ccc2c(c1)[C@]1(C(=O)N2)[C@H](C)C(C=O)=C[C@H]2[C@H]1c1ccccc1O[C@@H]2C | > 30 µM | > 30 µM | > 30 µM | > 30 µM | > 30 µM | > 30 µM | > 30 µM | – | 12.8% | 7.1% |
| C[C@@H]1C(C=O)=C[C@H]2[C@@H](c3cccc(F)c3O[C@@H]2C)[C@@]12C(=O)Nc1ccccc12 | > 30 µM | > 30 µM | > 30 µM | > 30 µM | > 30 µM | > 30 µM | > 30 µM | – | 22.2% | 5.7% |
| C[C@@H]1C(C=O)=C[C@H]2[C@@H](c3cc(F)ccc3O[C@@H]2C)[C@@]12C(=O)Nc1ccccc12 | > 30 µM | > 30 µM | > 30 µM | > 30 µM | > 30 µM | > 30 µM | > 30 µM | – | 22.7% | 2.6% |
| C[C@@H]1C(C=O)=C[C@H]2[C@@H](c3cc(Cl)ccc3O[C@@H]2C)[C@@]12C(=O)Nc1ccccc12 | > 30 µM | > 30 µM | > 30 µM | > 30 µM | > 30 µM | > 30 µM | > 30 µM | – | 16.5% | 5.8% |
| CC[C@@H]1C(C=O)=C[C@H]2[C@@H](c3ccccc3O[C@@H]2CC)[C@@]12C(=O)Nc1ccccc12 | > 30 µM | > 30 µM | > 30 µM | > 30 µM | > 30 µM | > 30 µM | > 30 µM | – | 34.1% | 9% |

More lines, main results first:

| IC50 (NCI-H1299) | IC50 (BGC-823) | IC50 (CT26) | IC50 (HCT-116) | IC50 (A549) | IC50 (MCF7) | IC50 (NCI-H1975) | IC50 (A2780S [2]) | Compound | inhibition at 30 µM (A2780S [1]) | inhibition at 30 µM (A2780/Taxol) |
| --- | --- | --- | --- | --- | --- | --- | --- | --- | --- | --- |
| > 30 µM | > 30 µM | > 30 µM | > 30 µM | > 30 µM | > 30 µM | > 30 µM | – | Cc1ccc2c(c1)[C@@H]1[C@H](C=C(C=O)[C@@H](C)[C@]13C(=O)Nc1ccccc13)[C@@H](C)O2 | 28.2% | 10.4% |
| > 30 µM | > 30 µM | > 30 µM | > 30 µM | > 30 µM | > 30 µM | > 30 µM | – | C[C@@H]1C(C=O)=C[C@H]2[C@@H](c3ccccc3O[C@@H]2C)[C@@]12C(=O)Nc1ccccc12 | 23.5% | 17.3% |
| > 30 µM | > 30 µM | > 30 µM | > 30 µM | > 30 µM | > 30 µM | > 30 µM | – | C[C@@H]1C(C=O)=C[C@H]2[C@@H](c3ccccc3O[C@@H]2C)[C@@]12C(=O)N(C)c1ccccc12 | 26.3% | 4.5% |
| > 30 µM | > 30 µM | > 30 µM | > 30 µM | > 30 µM | > 30 µM | > 30 µM | 25.7 µM | CCC[C@@H]1C(C=O)=C[C@H]2[C@@H](c3ccccc3O[C@@H]2CCC)[C@@]12C(=O)Nc1ccccc12 | – | 33.1% |
| > 30 µM | > 30 µM | > 30 µM | > 30 µM | > 30 µM | > 30 µM | > 30 µM | – | C[C@@H]1C(C=O)=C[C@H]2[C@@H](c3cc([N+](=O)[O-])ccc3O[C@@H]2C)[C@@]12C(=O)Nc1ccccc12 | 25.2% | 0.2% |
| > 30 µM | > 30 µM | > 30 µM | > 30 µM | > 30 µM | > 30 µM | > 30 µM | 19.7 µM | C[C@@H]1C(C=O)=C[C@H]2[C@@H](c3ccccc3O[C@@H]2C)[C@@]12C(=O)Nc1cc(Cl)ccc12 | – | 13.1% |
| 30 µM | 25.7 µM | > 30 µM | > 30 µM | > 30 µM | > 30 µM | > 30 µM | 18.9 µM | C[C@@H]1C(C=O)=C[C@H]2[C@@H](c3ccccc3O[C@@H]2C)[C@@]12C(=O)N(c1ccccc1)c1ccccc12 | – | 40.6% |
